# Assay results pooled from the literature.
# Lines come from different studies, so protocols differ.
# Observed: enzyme activity
# ABL1: Tyrosine-protein kinase ABL1 (ABL1, Homo sapiens, UniProt P00519)
Structure (SMILES),target,assay,setting,remaining activity [%]
CCN(CC)c1ccc(C2=NNC(=O)CC2C)cc1[N+](=O)[O-] (stereo not drawn),ABL1,inhibitor,10 µM,87
Cc1sc(C(=O)NC2COC2)cc1-n1cc(NC(=O)Nc2c(F)cccc2Cl)cn1,ABL1,inhibitor,10 µM,102
Cc1ccc(NC(=O)c2ccc(C)c(C(F)(F)F)c2)cc1C#Cc1nn(C2CCC(O)CC2)c2ncnc(N)c12 (stereo not drawn),"Tyrosine-protein kinase ABL1 (ABL1, Homo sapiens, UniProt P00519, M351T)",,10 µM,0
CC(C)(C)c1nc(-c2cccc(NS(=O)(=O)c3c(F)cccc3F)c2F)c(-c2ccnc(N)n2)s1,ABL1,"inhibitor, radiometric",1 µM,94
Cc1[nH]c(/C=C2\C(=O)Nc3ccc(F)cc32)c(C)c1C(=O)N[C@H]1CCN(C(=O)N(C)C)C1,ABL1,inhibitor,0.1 µM,104
CCCOc1ccc(OC)c(F)c1C(=O)c1ccc(C(=O)N[C@@H]2CNC[C@H]2NC(=O)c2ccc3[nH]ncc3c2)cc1,ABL1,inhibitor,10 µM,80
CC(C)(O)[C@H]1CC[C@H](Nc2ccc3ncc(-c4cccc(C(F)(F)F)c4)n3n2)CC1,ABL1,inhibitor,1 µM,69.8
COc1cc(Nc2cnc(C#N)c(O[C@H](C)CN(C)C)n2)ncc1-c1cnn(C)c1,ABL1,"inhibitor, radiometric",10 µM,58
Cc1cnc(NC2CCOCC2)nc1-n1cnc(C(=O)NC(CN)c2cc(F)cc(Cl)c2)c1 (stereo not drawn),"Tyrosine-protein kinase ABL1 (ABL1, Homo sapiens, UniProt P00519, Q252H)","inhibitor, radiometric",1 µM,91
